Assay results from ChEMBL document CHEMBL1126826, “2'-(Trimethylammonio)ethyl 4-(hexadecyloxy)-3(S)-methoxybutanephosphonate: a novel potent antineoplastic agent” (J Med Chem, 1993).
Several values for one entry are separate records, joined by “and”; a condition that tells them apart may be missing. Equal entries are not always repeated.

Columns and labels:
[1] = Compounds were evaluated for antineoplastic activity against […] cells using clonogenic assays.; assay type: functional, cell-based; settings: Mus musculus
How it was run: (§1)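 WEHI-3B murine cells grown in methyl cellulose/RPMI colony (clonogenic) assay with compound at a range of concentrations for 5 days in 60-mm dishes. Colonies counted after 5 days and expressed as percentage of untreated control colonies. Mean of three experiments run in triplicate ± SD. IC50 taken from the concentration-response.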

[2] = Effect on […] cell growth expressed as percent number of colonies compared to control at a concentration of 1.2 uM; assay type: functional, Mus musculus; how it was run: as §1
[3] = Effect on […] cell growth expressed as percent number of colonies compared to control at a concentration of 10 uM; assay type: functional, Mus musculus; how it was run: as §1
[4] = Effect on […] cell growth expressed as percent number of colonies compared to control at a concentration of 2.5 uM; assay type: functional, Mus musculus; how it was run: as §1
[5] = Effect on […] cell growth expressed as percent number of colonies compared to control at a concentration of 20 uM; assay type: functional, Mus musculus; how it was run: as §1
[6] = Effect on […] cell growth expressed as percent number of colonies compared to control at a concentration of 5 uM; assay type: functional, Mus musculus; how it was run: as §1
[7] = Compounds were evaluated for antineoplastic activity against […] cells using clonogenic assays; assay type: functional, cell-based; settings: Mus musculus; how it was run: as §1
[8] = Effect on […] cell growth expressed as percent number of colonies compared to contro at a concentration of 0.6 uM; assay type: functional, cell-based; settings: Mus musculus; how it was run: as §1
[9] = Effect on […] cell growth expressed as percent number of colonies compared to contro at a concentration of 1.2 uM; assay type: functional, Mus musculus; how it was run: as §1
[10] = Effect on […] cell growth expressed as percent number of colonies compared to contro at a concentration of 10 uM; assay type: functional, Mus musculus; how it was run: as §1
[11] = Effect on […] cell growth expressed as percent number of colonies compared to contro at a concentration of 2.5 uM; assay type: functional, Mus musculus; how it was run: as §1
[12] = Effect on […] cell growth expressed as percent number of colonies compared to contro at a concentration of 20 uM; assay type: functional, Mus musculus; how it was run: as §1
[13] = Effect on […] cell growth expressed as percent number of colonies compared to contro at a concentration of 5 uM; assay type: functional, Mus musculus; how it was run: as §1

| IC50 [1] [nM] | IC50 [7] [nM] | Compound | Control [2] [%] | Control [3] [%] | Control [4] [%] | Control [5] [%] | Control [6] | percent of control colonies [8] [%] | Control [9] [%] | Control [10] [%] | Control [11] [%] | Control [12] [%] | Control [13] [%] |
| --- | --- | --- | --- | --- | --- | --- | --- | --- | --- | --- | --- | --- | --- |
| 2500 | – | CCCCCCCCCCCCCCCCOC[C@H](CCP(=O)([O-])OCC[N+](C)(C)C)OC | 95 | 30 | 88 | 32 | 58% and 48% | – | – | – | – | – | – |
| – | 2500 | CCCCCCCCCCCCCCCCCCOCC(COP(=O)([O-])OCC[N+](C)(C)C)OC (stereo not drawn) [EDELFOSINE] | – | – | – | – | – | 105 | 91 | 36 | 68 | 30 | 48 |
